According to ChEMBL document CHEMBL1127451, “Benzoselenazolinone derivatives designed to be glutathione peroxidase mimetics feature inhibition of cyclooxygenase/5-lipoxygenase pathways and anti-inflammatory activity” (1994):

Columns and labels:
[1] = In vitro glutathione peroxidase activity at 2*10e-7M using tert-butyl hydroperoxide, activity given in percentage of ebselen''s activity; assay type: functional
[2] = Inhibition of spontaneous lipid peroxidation at 10e-5 M in rat brain homogenate
[3] = In vitro glutathione peroxidase activity at 2*10e-7M using hydrogen peroxide, activity given in percentage of ebselen''s activity; assay type: functional
[4] = Inhibition of [Fe(2+)]/ascorbate-induced lipid peroxidation at 10e-5 M in rat brain homogenate
[5] = system: Rattus norvegicus; test: Tested for acute anti-inflammatory activity of the antirat serum-induced edema in rats at dose of 30 mg/kg at time interval- 0.5 hr; assay type: functional
Summary of the method: (§1)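 Fasted Wistar rats (200–240 g), six per group, receive drug orally in 2% gelatin. One hour later, 0.1 mL rabbit antirat serum is injected subplantar into the hind paw. Paw volume is measured by water plethysmometry at injection and at 0.5, 1, 2, 3 and 4 h. Results are percent inhibition of swelling versus vehicle-treated rats.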

[6] = system: Rattus norvegicus; test: Tested for acute anti-inflammatory activity of the antirat serum-induced edema in rats at dose of 3 mg/kg at time interval- 2 hr; assay type: functional; summary of the method: as §1
[7] = system: Rattus norvegicus; test: Tested for acute anti-inflammatory activity of carrageenan-induced foot edema in rats at dose of 30 mg/kg at time interval- 2 hr; assay type: functional
Summary of the method: as §1, with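 “2% carrageenan in […]” for “rabbit antirat serum”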

[8] = system: Rattus norvegicus; test: Tested for acute anti-inflammatory activity of the antirat serum-induced edema in rats at dose of 30 mg/kg at time interval- 4 hr; assay type: functional; summary of the method: as §1
[9] = system: Rattus norvegicus; test: Tested for acute anti-inflammatory activity of carrageenan-induced foot edema in rats at dose of 3 mg/kg at time interval- 4 hr; assay type: functional
Summary of the method: as §1, with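 “2% carrageenan in […]” for “rabbit antirat serum”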

[10] = system: Rattus norvegicus; test: Tested for acute anti-inflammatory activity of the antirat serum-induced edema in rats at dose of 100 mg/kg at time interval- 2 hr; assay type: functional; summary of the method: as §1
[11] = system: Rattus norvegicus; test: Tested for acute anti-inflammatory activity of carrageenan-induced foot edema in rats at dose of 100 mg/kg at time interval- 0.5 hr; assay type: functional
Summary of the method: as §1, with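 “2% carrageenan in […]” for “rabbit antirat serum”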

[12] = system: Rattus norvegicus; test: Tested for acute anti-inflammatory activity of the antirat serum-induced edema in rats at dose of 100 mg/kg at time interval- 3h; assay type: functional; summary of the method: as §1
[13] = system: Rattus norvegicus; test: Tested for acute anti-inflammatory activity of carrageenan-induced foot edema in rats at dose of 30 mg/kg at time interval- 1 hr; assay type: functional
Summary of the method: as §1, with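 “2% carrageenan in […]” for “rabbit antirat serum”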

[14] = system: Rattus norvegicus; test: Tested for acute anti-inflammatory activity of the antirat serum-induced edema in rats at dose of 100 mg/kg at time interval- 0.5 hr; assay type: functional; summary of the method: as §1
[15] = system: Rattus norvegicus; test: Tested for acute anti-inflammatory activity of the antirat serum-induced edema in rats at dose of 30 mg/kg at time interval- 3h; assay type: functional; summary of the method: as §1
[16] = system: Rattus norvegicus; test: Tested for acute anti-inflammatory activity of the antirat serum-induced edema in rats at dose of 3 mg/kg at time interval- 1 hr; assay type: functional; summary of the method: as §1
[17] = system: Rattus norvegicus; test: Tested for acute anti-inflammatory activity of the antirat serum-induced edema in rats at dose of 3 mg/kg at time interval- 3h; assay type: functional; summary of the method: as §1
[18] = system: Rattus norvegicus; test: Tested for acute anti-inflammatory activity of the antirat serum-induced edema in rats at dose of 100 mg/kg at time interval- 4 hr; assay type: functional; summary of the method: as §1
[19] = system: Rattus norvegicus; test: Tested for acute anti-inflammatory activity of carrageenan-induced foot edema in rats at dose of 100 mg/kg at time interval- 2 hr; assay type: functional
Summary of the method: as §1, with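 “2% carrageenan in […]” for “rabbit antirat serum”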

[20] = system: Rattus norvegicus; test: Tested for acute anti-inflammatory activity of the antirat serum-induced edema in rats at dose of 30 mg/kg at time interval- 2 hr; assay type: functional; summary of the method: as §1
[21] = system: Rattus norvegicus; test: Tested for acute anti-inflammatory activity of the antirat serum-induced edema in rats at dose of 30 mg/kg at time interval- 1 hr; assay type: functional; summary of the method: as §1
[22] = system: Rattus norvegicus; test: Tested for acute anti-inflammatory activity of the antirat serum-induced edema in rats at dose of 3 mg/kg at time interval- 0.5 hr; assay type: functional; summary of the method: as §1
[23] = system: Rattus norvegicus; test: Tested for acute anti-inflammatory activity of carrageenan-induced foot edema in rats at dose of 3 mg/kg at time interval- 1 hr; assay type: functional
Summary of the method: as §1, with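 “2% carrageenan in […]” for “rabbit antirat serum”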

[24] = system: Rattus norvegicus; test: Tested for acute anti-inflammatory activity of carrageenan-induced foot edema in rats at dose of 30 mg/kg at time interval- 0.5 hr; assay type: functional
Summary of the method: as §1, with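 “2% carrageenan in […]” for “rabbit antirat serum”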

[25] = system: Rattus norvegicus; test: Tested for acute anti-inflammatory activity of carrageenan-induced foot edema in rats at dose of 100 mg/kg at time interval- 4 hr; assay type: functional
Summary of the method: as §1, with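 “2% carrageenan in […]” for “rabbit antirat serum”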

[26] = system: Rattus norvegicus; test: Tested for acute anti-inflammatory activity of carrageenan-induced foot edema in rats at dose of 30 mg/kg at time interval- 3h; assay type: functional
Summary of the method: as §1, with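 “2% carrageenan in […]” for “rabbit antirat serum”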

[27] = system: Rattus norvegicus; test: Tested for acute anti-inflammatory activity of carrageenan-induced foot edema in rats at dose of 30 mg/kg at time interval- 4 hr; assay type: functional
Summary of the method: as §1, with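 “2% carrageenan in […]” for “rabbit antirat serum”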

[28] = system: Rattus norvegicus; test: Tested for acute anti-inflammatory activity of carrageenan-induced foot edema in rats at dose of 3 mg/kg at time interval- 0.5 hr; assay type: functional
Summary of the method: as §1, with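 “2% carrageenan in […]” for “rabbit antirat serum”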

[29] = system: Rattus norvegicus; test: Tested for acute anti-inflammatory activity of carrageenan-induced foot edema in rats at dose of 100 mg/kg at time interval- 3h; assay type: functional
Summary of the method: as §1, with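 “2% carrageenan in […]” for “rabbit antirat serum”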

[30] = system: Rattus norvegicus; test: Tested for acute anti-inflammatory activity of carrageenan-induced foot edema in rats at dose of 3 mg/kg at time interval- 3h; assay type: functional
Summary of the method: as §1, with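 “2% carrageenan in […]” for “rabbit antirat serum”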

[31] = system: Rattus norvegicus; test: Tested for acute anti-inflammatory activity of the antirat serum-induced edema in rats at dose of 100 mg/kg at time interval- 1 hr; assay type: functional; summary of the method: as §1
[32] = system: Rattus norvegicus; test: Tested for acute anti-inflammatory activity of carrageenan-induced foot edema in rats at dose of 100 mg/kg at time interval- 1 hr; assay type: functional
Summary of the method: as §1, with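 “2% carrageenan in […]” for “rabbit antirat serum”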

[33] = system: Rattus norvegicus; test: Tested for acute anti-inflammatory activity of the antirat serum-induced edema in rats at dose of 3 mg/kg at time interval- 4 hr; assay type: functional; summary of the method: as §1
[34] = system: Rattus norvegicus; test: Tested for acute anti-inflammatory activity of carrageenan-induced foot edema in rats at dose of 3 mg/kg at time interval- 2 hr; assay type: functional
Summary of the method: as §1, with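 “2% carrageenan in […]” for “rabbit antirat serum”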

Structure (SMILES): Cn1c(=O)[se]c2cc(C(=O)c3ccccc3)ccc21
- GSH-Px activity [1]: 0
- inhibition [2]: -1%
- GSH-Px activity [3]: 0
- inhibition [4]: -3%

Structure (SMILES): O=c1[nH]c2ccc(Cc3ccccc3)cc2[se]1
- GSH-Px activity [1]: -1
- inhibition [2]: -6%
- GSH-Px activity [3]: 0.7
- inhibition [4]: -7%

Structure (SMILES): Nc1ccc(C(O)c2ccccc2)cc1[Se][Se]c1cc(C(O)c2ccccc2)ccc1N (centres undefined)
- GSH-Px activity [1]: 245
- inhibition [2]: 92%
- GSH-Px activity [3]: 54
- inhibition [4]: 97%

Structure (SMILES): Nc1ccc(Cc2ccccc2)cc1[Se][Se]c1cc(Cc2ccccc2)ccc1N
- GSH-Px activity [1]: 242
- inhibition [2]: 91%
- GSH-Px activity [3]: 227
- inhibition [4]: 97%

Structure (SMILES): Cn1c(=O)[se]c2cc(C(=O)c3cccnc3)ccc21
- GSH-Px activity [1]: 0
- inhibition [2]: 4%
- GSH-Px activity [3]: 0
- inhibition [4]: 1%

Structure (SMILES): CN(C)C(=O)Nc1ccc(C(=O)c2ccccc2)cc1[Se][Se]c1cc(C(=O)c2ccccc2)ccc1NC(=O)N(C)C
- GSH-Px activity [1]: 212
- inhibition [2]: 98%
- GSH-Px activity [3]: 212
- inhibition [4]: 99%

Structure (SMILES): O=C(c1cccnc1)c1ccc2[nH]c(=O)[se]c2c1
- GSH-Px activity [1]: 0
- inhibition [2]: -5%
- GSH-Px activity [3]: 0
- inhibition [4]: -8%

Structure (SMILES): Nc1ccc(C(=O)c2ccc(Cl)cc2)cc1[Se][Se]c1cc(C(=O)c2ccc(Cl)cc2)ccc1N
- GSH-Px activity [1]: 279
- inhibition [2]: 100%
- GSH-Px activity [3]: 116
- inhibition [4]: 100%

Structure (SMILES): O=c1c2ccccc2[se]n1-c1ccccc1 [EBSELEN]
- inhibition in vivo at 30 mg/kg [5]: -19.6%
- inhibition in vivo at 3 mg/kg [6]: -1.1%
- inhibition in vivo at 30 mg/kg [7]: 10.2%
- inhibition in vivo at 30 mg/kg [8]: 7.9%
- inhibition in vivo at 3 mg/kg [9]: 13.5%
- inhibition in vivo at 100 mg/kg [10]: 22%
- inhibition in vivo at 100 mg/kg [11]: -93.6%
- GSH-Px activity [1]: 100
- inhibition in vivo at 100 mg/kg [12]: 16.7%
- inhibition in vivo at 30 mg/kg [13]: 47.5%
- inhibition in vivo at 100 mg/kg [14]: 4.9%
- inhibition in vivo at 30 mg/kg [15]: 3.7%
- inhibition in vivo at 3 mg/kg [16]: 2.3%
- inhibition in vivo at 3 mg/kg [17]: -6.6%
- inhibition in vivo at 100 mg/kg [18]: 16.3%
- GSH-Px activity [3]: 100
- inhibition in vivo at 100 mg/kg [19]: 18.4%
- inhibition in vivo at 30 mg/kg [20]: 8.2%
- inhibition in vivo at 30 mg/kg [21]: -3.8%
- inhibition in vivo at 3 mg/kg [22]: -9.8%
- inhibition in vivo at 3 mg/kg [23]: 29.1%
- inhibition in vivo at 30 mg/kg [24]: -54%
- inhibition in vivo at 100 mg/kg [25]: 0.6%
- inhibition in vivo at 30 mg/kg [26]: -4.1%
- inhibition in vivo at 30 mg/kg [27]: -7.5%
- inhibition in vivo at 3 mg/kg [28]: -63.5%
- inhibition in vivo at 100 mg/kg [29]: 13.7%
- inhibition in vivo at 3 mg/kg [30]: 21.4%
- inhibition in vivo at 100 mg/kg [31]: 15.9%
- inhibition in vivo at 100 mg/kg [32]: 26.9%
- inhibition in vivo at 3 mg/kg [33]: -2.6%
- inhibition in vivo at 3 mg/kg [34]: 30.3%

Structure (SMILES): O=C(c1ccc(Cl)cc1)c1ccc2[nH]c(=O)[se]c2c1
- GSH-Px activity [1]: 0
- inhibition [2]: -5%
- GSH-Px activity [3]: 0
- inhibition [4]: 5%

Structure (SMILES): CC(C)(Sc1cc(C(C)(C)C)c(O)c(C(C)(C)C)c1)Sc1cc(C(C)(C)C)c(O)c(C(C)(C)C)c1
- GSH-Px activity [1]: 0
